Each block holds one molecule with its values, some of them ahead of it. The source made the active and inactive calls. The calls are words filed in the database; no cut-off is given here.
Legend:
MCF7 [1] = test: Cell cycle arrest in human MCF7 cells assessed as accumulation at G0 phase at 10 uM after 24 hrs by FACS analysis; format: functional
In short: (§1)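 MCF-7 breast carcinoma cells were exposed to 10 µM test compound for 24 h, with DMSO as the vehicle control. Cell-cycle distribution was read by FACS as the percentage of cells in G0, G1, S and G2/M.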

MCF7 [2] = test: Cell cycle arrest in human MCF7 cells assessed as accumulation at G1 phase at 10 uM after 24 hrs by FACS analysis; format: functional; in short: as §1
MCF7 [3] = test: Cell cycle arrest in human MCF7 cells assessed as accumulation at S phase at 10 uM after 24 hrs by FACS analysis; format: functional; in short: as §1
MCF7 [4] = test: Cell cycle arrest in human MCF7 cells assessed as accumulation at G2/M phase at 10 uM after 24 hrs by FACS analysis; format: functional; in short: as §1
MCF7 [5] = test: Cell cycle arrest in human MCF7 cells assessed as accumulation at G0 phase at 30 uM after 24 hrs by FACS analysis; format: functional
In short: (§2)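 MCF-7 cells were treated at 30 µM for 24 h alongside a DMSO control. Fractions in G0, G1, S and G2/M phases were measured by FACS, and values are means of three experiments.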

MCF7 [6] = test: Cell cycle arrest in human MCF7 cells assessed as accumulation at G1 phase at 30 uM after 24 hrs by FACS analysis; format: functional; in short: as §2
MCF7 [7] = test: Cell cycle arrest in human MCF7 cells assessed as accumulation at S phase at 30 uM after 24 hrs by FACS analysis; format: functional; in short: as §2
MCF7 [8] = test: Cell cycle arrest in human MCF7 cells assessed as accumulation at G2/M phase at 30 uM after 24 hrs by FACS analysis; format: functional; in short: as §2
MCF7 [9] = test: Induction of apoptosis in human MCF7 cells assessed as decrease in procaspase 7 level at 30 uM after 24 hrs by Western blot analysis; format: functional, cell-based
In short: (§3)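 MCF-7 breast carcinoma cells were exposed to 30 µM compound for 24 h, with CA-4 as positive control. Cell lysates were then immunoblotted with antibodies to procaspase-7 and cleavage-specific PARP, using β-actin as loading control.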

MCF7 [10] = test: Induction of apoptosis in human MCF7 cells assessed as […] in PARP cleavage at 30 uM after 24 hrs by Western blot analysis; format: functional, cell-based; in short: as §3
[11] = Growth inhibition of human RPMI8266 cells; format: functional
In short: (§4)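 Five-dose testing was run within the NCI (Bethesda) in vitro Anticancer Screen Program on a panel of 53 human tumour cell lines from nine cancer types. Growth inhibition is reported as GI50.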

K562 = test: Growth inhibition of human K562 cells; format: functional; in short: as §4
A549 = test: Growth inhibition of human A549 cells; format: functional; in short: as §4
EKVX = test: Growth inhibition of human EKVX cells; format: functional; in short: as §4
HOP-62 = test: Growth inhibition of human HOP62 cells; format: functional; in short: as §4
HOP-92 = test: Growth inhibition of human HOP92 cells; format: functional; in short: as §4
NCI-H226 = test: Growth inhibition of human NCI-H226 cells; format: functional; in short: as §4
NCI-H23 = test: Growth inhibition of human NCI-H23 cells; format: functional; in short: as §4
NCI-H322M = test: Growth inhibition of human NCI-H322M cells; format: functional; in short: as §4
NCI-H460 = test: Growth inhibition of human NCI-H460 cells; format: functional; in short: as §4
NCI-H522 = test: Growth inhibition of human NCI-H522 cells; format: functional; in short: as §4
COLO 205 = test: Growth inhibition of human COLO205 cells; format: functional; in short: as §4
HCC 2998 = test: Growth inhibition of human HCC2998 cells; format: functional; in short: as §4
HCT-116 = test: Growth inhibition of human HCT116 cells; format: functional; in short: as §4
HCT-15 = test: Growth inhibition of human HCT15 cells; format: functional; in short: as §4
HT-29 = test: Growth inhibition of human HT-29 cells; format: functional; in short: as §4
KM12 = test: Growth inhibition of human KM12 cells; format: functional; in short: as §4
SW-620 = test: Growth inhibition of human SW620 cells; format: functional
In short: (§5)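 Compounds that passed a preliminary screen were tested at five doses in the NCI (Bethesda) in vitro Anticancer Screen Program against a 53-line human tumour panel spanning leukemia, lung, colon, CNS, melanoma, ovarian, renal, prostate and breast. Growth inhibition is reported as GI50.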

SF-268 = test: Growth inhibition of human SF268 cells; format: functional; in short: as §4
SF-295 = test: Growth inhibition of human SF295 cells; format: functional; in short: as §4
SF-539 = test: Growth inhibition of human SF539 cells; format: functional; in short: as §4
SNB-19 = test: Growth inhibition of human SNB19 cells; format: functional; in short: as §5
SNB-75 = test: Growth inhibition of human SNB75 cells; format: functional; in short: as §5
U-251 = test: Growth inhibition of human U251 cells; format: functional; in short: as §5
A498 = test: Growth inhibition of human A498 cells; format: functional; in short: as §4
786-0 = test: Growth inhibition of human 786-0 cells; format: functional; in short: as §4
ACHN = test: Growth inhibition of human ACHN cells; format: functional; in short: as §4
CAKI-1 = test: Growth inhibition of human Caki1 cells; format: functional; in short: as §4
RXF 393 = test: Growth inhibition of human RXF393 cells; format: functional; in short: as §4
SN12C = test: Growth inhibition of human SN12C cells; format: functional; in short: as §5
TK-10 = test: Growth inhibition of human TK10 cells; format: functional; in short: as §5
UO-31 = test: Growth inhibition of human UO31 cells; format: functional; in short: as §5
PC-3 = test: Growth inhibition of human PC3 cells; format: functional; in short: as §4
OVCAR-3 = test: Growth inhibition of human OVCAR-3 cells; format: functional; in short: as §4
OVCAR-4 = test: Growth inhibition of human OVCAR4 cells; format: functional; in short: as §4
OVCAR-5 = test: Growth inhibition of human OVCAR5 cells; format: functional; in short: as §4
OVCAR-8 = test: Growth inhibition of human OVCAR8 cells; format: functional; in short: as §4
NCI/ADR-RES = test: Growth inhibition of human NCI/ADR-RES cells; format: functional; in short: as §4
SK-OV-3 = test: Growth inhibition of human SKOV3 cells; format: functional; in short: as §5
MCF7 [12] = test: Growth inhibition of human MCF7 cells; format: functional; in short: as §4
MDA-MB-231 = test: Growth inhibition of human MDA-MB-231 cells; format: functional; in short: as §4
[13] = Growth inhibition of human Hs 578T cells; format: functional; in short: as §4
BT-549 = test: Growth inhibition of human BT549 cells; format: functional; in short: as §4
T47D = test: Growth inhibition of human T47D cells; format: functional; in short: as §5
LOX IMVI = test: Growth inhibition of human LOXIMVI cells; format: functional; in short: as §4
Malme-3M = test: Growth inhibition of human MALME-3M cells; format: functional; in short: as §4
M14 = test: Growth inhibition of human M14 cells; format: functional; in short: as §4
MDA-MB-435 = test: Growth inhibition of human MDA-MB-435 cells; format: functional; in short: as §4
SK-MEL-2 = test: Growth inhibition of human SK-MEL-2 cells; format: functional; in short: as §4
SK-MEL-28 = test: Growth inhibition of human SK-MEL-28 cells; format: functional; in short: as §4
SK-MEL-5 = test: Growth inhibition of human SK-MEL-5 cells; format: functional; in short: as §4
UACC-257 = test: Growth inhibition of human UACC257 cells; format: functional; in short: as §5
UACC-62 = test: Growth inhibition of human UACC62 cells; format: functional; in short: as §5

SMILES: COc1ccc(/C=C\c2cc(OC)c(OC)c(OC)c2)cc1O [COMBRETASTATIN A4]
Activity (MCF7 [1]): 9.45% | Activity (MCF7 [2]): 11.79% | Activity (MCF7 [3]): 9.96% | Activity (MCF7 [4]): 68.8% | Activity (MCF7 [5]): 11.64% | Activity (MCF7 [6]): 25.04% | Activity (MCF7 [7]): 39.63% | Activity (MCF7 [8]): 23.69% | Activity (MCF7 [9]): inactive | Activity (MCF7 [10]): inactive

GI50 (K562): 1270 nM | GI50 (A549): 11.8 µM | GI50 (NCI-H226): 35.2 µM | GI50 (NCI-H23): 1630 nM | GI50 (NCI-H322M): 2660 nM | GI50 (NCI-H460): 1560 nM | GI50 (NCI-H522): 1850 nM | GI50 (COLO 205): 1840 nM | GI50 (HCC 2998): 1640 nM | GI50 (HCT-116): 370 nM | GI50 (HCT-15): 1380 nM | GI50 (HT-29): 1280 nM | GI50 (SW-620): 450 nM | GI50 (U-251): 880 nM | GI50 (786-0): 1610 nM | GI50 (ACHN): 1820 nM | GI50 (PC-3): 6.22 µM | GI50 (OVCAR-3): 1780 nM | GI50 (OVCAR-4): 3.57 µM | GI50 (OVCAR-5): 2640 nM | GI50 (OVCAR-8): 2530 nM | GI50 (SK-OV-3): 4.6 µM | GI50 (MCF7 [12]): 440 nM | GI50 (MDA-MB-231): 5.48 µM | GI50 (BT-549): 2590 nM | GI50 (T47D): 3.84 µM | GI50 (MDA-MB-435): 1860 nM | GI50 (SK-MEL-2): 2630 nM | GI50 (SK-MEL-28): 2030 nM | GI50 (SK-MEL-5): 2030 nM
SMILES: COc1ccc(-c2cn(-c3cccc(C(=O)/C=C/c4cc(OC)c(OC)c(OC)c4)c3)c(=O)[nH]2)cc1
GI50 [11]: 920 nM | GI50 (EKVX): 4.2 µM | GI50 (HOP-62): 5.91 µM | GI50 (HOP-92): 14.9 µM | GI50 (KM12): 1420 nM | GI50 (SF-268): 3.21 µM | GI50 (SF-295): 4.95 µM | GI50 (SF-539): 2000 nM | GI50 (SNB-19): 4.38 µM | GI50 (SNB-75): 4.59 µM | GI50 (A498): 4.21 µM | GI50 (CAKI-1): 3.05 µM | GI50 (RXF 393): 1920 nM | GI50 (SN12C): 3.5 µM | GI50 (TK-10): 3.04 µM | GI50 (UO-31): 1910 nM | GI50 (NCI/ADR-RES): 1700 nM | GI50 [13]: 3.39 µM | GI50 (LOX IMVI): 720 nM | GI50 (Malme-3M): 1790 nM | GI50 (M14): 1850 nM | GI50 (UACC-257): 3.04 µM | GI50 (UACC-62): 2060 nM | Activity (MCF7 [1]): 3.79% | Activity (MCF7 [2]): 60.66% | Activity (MCF7 [3]): 21.47% | Activity (MCF7 [4]): 14.08% | Activity (MCF7 [5]): 36.02% | Activity (MCF7 [6]): 46.02% | Activity (MCF7 [7]): 8.45% | Activity (MCF7 [8]): 9.51%

Source: ChEMBL document CHEMBL1208778, “Synthesis and anti-cancer activity of chalcone linked imidazolones” (2010)
